Measurements: ChEMBL document CHEMBL4028805, “Phenylthiazole Antibacterial Agents Targeting Cell Wall Synthesis Exhibit Potent Activity in Vitro and in Vivo against Vancomycin-Resistant Enterococci” (J Med Chem, 2017)
Values after ≈ are worked out from the molar mass of the structure shown. Active and inactive are the calls of the source. No cut-off for these calls is given here.

How the values were obtained:
Enterococcus faecium [1] = assay: Antibacterial activity against Enterococcus faecium clinical isolates after 18 to 22 hrs by broth microdilution method; type: functional
How it was run: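 Enterococcus faecium grown in BHI. MIC by CLSI broth microdilution, 37 °C for 18–22 h. Lowest concentration with no visible growth taken as MIC, reported as MIC50 across the isolates.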

Enterococcus faecium [2] = assay: Antibacterial activity against vancomycin-resistant Enterococcus faecium clinical isolates after 18 to 22 hrs by broth microdilution method; type: functional
How it was run: (§1)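 CLSI broth microdilution against panels of enterococcal isolates. E. faecalis grown in TSB, E. faecium in BHI, 37 °C for 18–22 h. MIC is the lowest concentration without visible growth. MIC50 is the value inhibiting 50% of isolates in each group.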

Enterococcus faecalis [3] = assay: Antibacterial activity against Enterococcus faecalis clinical isolates after 18 to 22 hrs by broth microdilution method; type: functional; how it was run: as §1
Enterococcus faecalis [4] = assay: Antibacterial activity against vancomycin-resistant Enterococcus faecalis clinical isolates after 18 to 22 hrs by broth microdilution method; type: functional; how it was run: as §1
Enterococcus faecium [5] = assay: Bactericidal activity against Vancomycin-resistant Enterococcus faecium clinical isolates after 18 to 22 hrs by broth microdilution method; type: functional
How it was run: (§2)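 MBC follows the broth microdilution MIC. 5 μL aliquots spotted onto TSA (E. faecalis) or BHI agar (E. faecium), incubated 37 °C for 18–22 h. MBC is the concentration giving >99% reduction in bacterial count. MBC50 is the value for 50% of isolates.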

Enterococcus faecalis [6] = assay: Bactericidal activity against vancomycin-resistant Enterococcus faecalis clinical isolates after 18 to 22 hrs by broth microdilution method; type: functional; how it was run: as §2
Bacillus subtilis [7] = assay: Antibacterial activity against Bacillus subtilis assessed as misshapen cells at 5 times MIC after 2 hrs in presence of methylsulfonyl methane by phase contrast microscopic analysis; type: functional
How it was run: (§3)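 B. subtilis grown in LB at 37 °C to OD600 ~0.2, then treated at 5 × MIC with MSM for osmotic stabilisation. At 2 h, stained with FM 4-64 (1 μg/mL), DAPI (1 μg/mL) and SYTOX Green (1 μg/mL). Imaged by deconvolution fluorescence and phase contrast microscopy.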

Bacillus subtilis [8] = assay: Antibacterial activity against Bacillus subtilis assessed as bending of cells at 5 times MIC after 2 hrs in presence of methylsulfonyl methane by phase contrast microscopic analysis; type: functional; how it was run: as §3
Bacillus subtilis [9] = assay: Antibacterial activity against Bacillus subtilis assessed as pool of membranes at 5 times MIC after 2 hrs in presence of methylsulfonyl methane by phase contrast microscopic analysis; type: functional; how it was run: as §3
Enterococcus faecalis [10] = assay: Inhibition of UPPP-mediated peptidoglycan biosynthesis in Enterococcus faecalis NR-31975 assessed as accumulation of UDP-N-acetylmuramyl-pentapeptide at 10 times MIC after 30 mins by HPLC-MS analysis
How it was run: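 Pellets boiled 30 min. UDP-N-acetylmuramyl-pentapeptide measured by HPLC-TOF MS on a phenyl column, 5–20% acetonitrile/0.1% formic acid gradient, positive ESI.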

Enterococcus faecalis [11] = assay: Antibacterial activity against vancomycin-resistant Enterococcus faecalis HM-201 infected in Caenorhabditis elegans AU37 assessed as reduction in bacterial burden at 20 ug/ml after 18 hrs by CFU-based […] analysis relative to control; type: functional
How it was run: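 C. elegans AU37 adults infected on an E. faecalis HM-201 lawn for 2 h, washed in M9, 20–25 worms per well. Treated in triplicate with 20 μg/mL, with water as negative control. Worms washed, lysed with silicon carbide by vortexing, diluted serially and plated on TSA with 50 μg/mL gentamicin. CFU counted after 18 h at 37 °C and expressed as % reduction versus untreated worms.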

Acinetobacter baumannii [12] = assay: Antibacterial activity against Acinetobacter baumanii ATCC 19606 after 18 to 22 hrs in absence of colistin by broth microdilution method; type: functional; conditions: ATCC 19606 = CIP 70.34 = JCM 6841
How it was run: (§4)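 Broth microdilution per CLSI guidelines. Gram-negatives grown in TSB. Each strain tested alone and again with colistin at ¼ × MIC to permeabilize the outer membrane. Plates incubated at 37 °C for 18–22 h. MIC read as the lowest concentration showing no visible growth.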

Escherichia coli [13] = assay: Antibacterial activity against Escherichia coli O157:H7 ATCC 35150 after 18 to 22 hrs in absence of colistin by broth microdilution method; type: functional
Enterobacter cloacae [14] = assay: Antibacterial activity against Enterobacter cloacae BAA-1154 after 18 to 22 hrs in absence of colistin by broth microdilution method; type: functional
Klebsiella pneumoniae [15] = assay: Antibacterial activity against Klebsiella pneumoniae BAA-1706 after 18 to 22 hrs in absence of colistin by broth microdilution method; type: functional
Pseudomonas aeruginosa [16] = assay: Antibacterial activity against Pseudomonas aeruginosa ATCC 15442 after 18 to 22 hrs in absence of colistin by broth microdilution method; type: functional
Acinetobacter baumannii [17] = assay: Antibacterial activity against Acinetobacter baumanii ATCC 19606 after 18 to 22 hrs in presence of 1/4 times MIC colistin by broth microdilution method; type: functional; conditions: ATCC 19606 = CIP 70.34 = JCM 6841; how it was run: as §4
Escherichia coli [18] = assay: Antibacterial activity against Escherichia coli O157:H7 ATCC 35150 after 18 to 22 hrs in presence of 1/4 times MIC colistin by broth microdilution method; type: functional
Enterobacter cloacae [19] = assay: Antibacterial activity against Enterobacter cloacae BAA-1154 after 18 to 22 hrs in presence of 1/4 times MIC colistin by broth microdilution method; type: functional; how it was run: as §4
Klebsiella pneumoniae [20] = assay: Antibacterial activity against Klebsiella pneumoniae BAA-1706 after 18 to 22 hrs in presence of 1/4 times MIC colistin by broth microdilution method; type: functional; how it was run: as §4
Pseudomonas aeruginosa [21] = assay: Antibacterial activity against Pseudomonas aeruginosa ATCC 15442 after 18 to 22 hrs in presence of 1/4 times MIC colistin by broth microdilution method; type: functional; how it was run: as §4
[22] = Induction of proton motive force collapse in Escherichia coli inverted membrane vesicle in presence of ATP-driven PMF generation system by ACMA-based fluorescence assay; type: functional, cell membranes
How it was run: (§5)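 E. coli inverted membrane vesicles (0.1 mg/mL membrane protein) with 2 μM ACMA and 0.5 mM ATP or succinate, in 10 mM HEPES-KOH, 5 mM MgSO4, 100 mM KCl, pH 7.5. Proton gradient followed by ACMA fluorescence (ex 410/em 480 nm). EC50 taken from dose-response curves. CCCP used as reference uncoupler.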

[23] = Induction of proton motive force collapse in Escherichia coli inverted membrane vesicle in presence of succinate/O2-driven PMF generation system by ACMA-based fluorescence assay; type: functional, cell membranes; how it was run: as §5
Escherichia coli [24] = assay: Antibacterial activity against tolC deficient Escherichia coli assessed as formation of misshapen cells at 125 ug/ml after 30 mins in presence of sucrose by FM4-64/DAPI/SYTOX Green staining-based deconvolution microscopic analysis; type: functional
Escherichia coli [25] = assay: Antibacterial activity against tolC deficient Escherichia coli assessed as formation of spheroplasts at 125 ug/ml after 30 mins in presence of sucrose by FM4-64/DAPI/SYTOX Green staining-based deconvolution microscopic analysis; type: functional
Escherichia coli [26] = assay: Antibacterial activity against tolC deficient Escherichia coli assessed as cell lysis at 125 ug/ml after 2 hrs in presence of sucrose by FM4-64/DAPI/SYTOX Green staining-based deconvolution microscopic analysis; type: functional
Bacillus subtilis [27] = assay: Antibacterial activity against Bacillus subtilis assessed as cell shape defects at 1 times MIC after 2 hrs in presence of methylsulfonyl methane by phase contrast microscopic analysis; type: functional
How it was run: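 B. subtilis grown in LB at 37 °C to OD600 ~0.2 and treated, with or without MSM for osmotic stabilization, for 30 min or 2 h. Stained with FM 4-64 (1 μg/mL), DAPI (1 μg/mL) and SYTOX Green (1 μg/mL) to score permeability. Examined by deconvolution and phase-contrast microscopy.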

SMILES: CN[C@H](CC(C)C)C(=O)N[C@H]1C(=O)N[C@@H](CC(N)=O)C(=O)N[C@H]2C(=O)N[C@H]3C(=O)N[C@H](C(=O)N[C@H](C(=O)O)c4cc(O)cc(O)c4-c4cc3ccc4O)[C@H](O)c3ccc(c(Cl)c3)Oc3cc2cc(c3O[C@@H]2O[C@H](CO)[C@@H](O)[C@H](O)[C@H]2O[C@H]2C[C@](C)(N)[C@H](O)[C@H](C)O2)Oc2ccc(cc2Cl)[C@H]1O [VANCOMYCIN]
- MIC50 (Enterococcus faecium [1]): 1 µg/mL (≈ 0.69 µM)
- MIC50 (Enterococcus faecium [2]): > 64 µg/mL
- MIC50 (Enterococcus faecalis [3]): 1 µg/mL (≈ 0.69 µM)
- MIC50 (Enterococcus faecalis [4]): > 64 µg/mL
- MBC50 (Enterococcus faecium [5]): >64 µg/mL
- MBC50 (Enterococcus faecalis [6]): >64 µg/mL
- Activity (Bacillus subtilis [7]): Active
- Activity (Bacillus subtilis [8]): Active
- Activity (Bacillus subtilis [9]): Active
- inhibition (Enterococcus faecalis [10]): Active
- Activity (Enterococcus faecalis [11]): inactive

SMILES: CC[C@H]1OC(=O)[C@H](C)[C@@H](O[C@H]2C[C@@](C)(OC)[C@@H](O)[C@H](C)O2)[C@H](C)[C@@H](O[C@@H]2O[C@H](C)C[C@H](N(C)C)[C@H]2O)[C@](C)(O)C[C@@H](C)C(=O)[C@H](C)[C@@H](O)[C@]1(C)O [ERYTHROMYCIN]
- MIC (Acinetobacter baumannii [12]): 8 µg/mL (≈ 10.9 µM)
- MIC (Escherichia coli [13]): 64 µg/mL (≈ 87.2 µM)
- MIC (Enterobacter cloacae [14]): 128 µg/mL (≈ 174 µM)
- MIC (Klebsiella pneumoniae [15]): 128 µg/mL (≈ 174 µM)
- MIC (Pseudomonas aeruginosa [16]): 128 µg/mL (≈ 174 µM)
- MIC (Acinetobacter baumannii [17]): 0.5 µg/mL
- MIC (Escherichia coli [18]): 1 µg/mL
- MIC (Enterobacter cloacae [19]): 1 µg/mL
- MIC (Klebsiella pneumoniae [20]): 0.5 µg/mL
- MIC (Pseudomonas aeruginosa [21]): 1 µg/mL

SMILES: N#CC(C#N)=NNc1cccc(Cl)c1 [CARBONYL CYANIDE M-CHLOROPHENYLHYDRAZONE]
- EC50 [22]: 400 nM
- EC50 [23]: 200 nM

SMILES: N[C@@H]1CONC1=O
- Activity (Escherichia coli [24]): Active
- Activity (Escherichia coli [25]): Active
- Activity (Escherichia coli [26]): Active
- Activity (Bacillus subtilis [27]): Active
